A short description of one series: LogD at pH 7.4. Particulars: 1-octanol/phosphate-buffered saline (1:1, v/v). The series is classed as physicochemical.
The subject of another series is 7G8. As to the kind of experiment: 3H-hypoxanthine 72 h assay, 7G8. The series is classed as cell-based. Particulars: Plasmodium falciparum, 7G8, read-out: Pf multidrug-resistant strain EC50 7G8.
Series [1] deals with Pf SB1-A6 strain with a CNV (∼2-fold) and a C276F mutation in DHODH. Description: SB1-A6 asexual-stage assay. The series is classed as cell-based. Particulars: Plasmodium falciparum, 72 h, read-out: SB1-A6 EC50. The essentials: (§1)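 Parasites were sorbitol-synchronised one cycle before setup. Ring stages at 0.5% parasitemia and 2% hematocrit were plated onto twofold compound dilutions and incubated at 37 °C for 72 h. Cells were fixed in 0.25% glutaraldehyde (RT, 30 min), stained with 2.5× SYBR Green (37 °C, 30 min) and counted by flow cytometry. EC50 is the average of three independent experiments.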

For series [2], the system named is Pf Dd2 strain with an I22L mutation in the Qi site cyt b. As to the kind of experiment: 3H-hypoxanthine 72 h assay, Dd2 cyt b. The series is classed as cell-based, Plasmodium falciparum. The essentials: (§2)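 Asexual blood-stage parasites in hypoxanthine-free RPMI 1640 with HEPES, NaHCO3, neomycin (100 μg/mL) and Albumax II (5 g/L). Infected blood (0.3% parasitemia, 2.5% hematocrit) was exposed to a 10-point serial dilution at 37 °C under 93% N2/4% CO2/3% O2. After 48 h, [3H]-hypoxanthine (0.5 μCi/well) was added for 24 h more. Scintillation cpm were normalised to untreated controls, and logit regression gave values as means of two experiments.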

The test system of series [3] is P. falciparum 3D7 parasites. Description: P. falciparum 3D7 asexual-stage parasite LDH viability assay. The series is classed as cell-based, Plasmodium falciparum.
A further series deals with P. berghei EEFs. Description: Exoerythrocytic stage assay. Particulars: Plasmodium berghei, 48 h, read-out: Pb liver stage EEFs EC50 (SD). The series is classed as cell-based.
Series [4] can be described thus: Liver microsome stability, mouse. The series is classed as in vitro ADME. Particulars: pooled mouse liver microsomes. The method, boiled down: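 Test compound (1 μM, phosphate buffer) was incubated with pooled mouse liver microsomes (0.5 mg/mL) at 37 °C, with and without an NADPH regeneration system, sampling at 0, 5, 20, 30, 45 and 60 min. Run in duplicate.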
The test system of another series is Pf Dd2 parental line. As to the kind of experiment: 3H-hypoxanthine 72 h assay, Dd2 parental line. The series is classed as cell-based. Conditions: Plasmodium falciparum, DD2, read-out: Pf Dd2 EC50, Dd2 parental line, 3H-hypoxanthine 72 h; average of two experiments.
Series [5] deals with P. berghei ANKA parasites expressing GFP. As to the kind of experiment: Peter's 4 day P. berghei mouse model. Conditions: 20 mg/kg p.o. q.d. days 0-3. The series is classed as in vivo. The method, boiled down: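 Swiss mice (four per group) were infected IV with 1 × 10^7 P. berghei ANKA GFPcon-infected erythrocytes from donor mice. Dosing was oral once daily for 4 days, starting 2 h post-infection: test compound at 20 mg/kg in 20% DMSO/60% propylene glycol/20% water, or chloroquine at 10 mg/kg in water. Day-4 parasitemia was measured as GFP+ cells per 100,000 events and by Giemsa smears, with reduction calculated against vehicle.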

The test system of another series is NF54. Description: 3H-hypoxanthine 72 h assay, NF54. The series is classed as cell-based. Particulars: Plasmodium falciparum, NF54, read-out: Pf multidrug-resistant strain EC50 NF54.
A further series has as its system K1. Description: 3H-hypoxanthine 72 h assay, K1. The series is classed as cell-based. Conditions: Plasmodium falciparum, K1, read-out: Pf multidrug-resistant strain EC50 K1.
For a further series, the system named is RF12. Description: 3H-hypoxanthine 72 h assay, RF12. The series is classed as cell-based. Conditions: Plasmodium falciparum, read-out: Pf multidrug-resistant strain EC50 RF12.
In series [6] the test system is mitochondrial electron transport chain of P. falciparum 3D7 asexual parasites. As to the kind of experiment: ETC biosensor / oxygen consumption rate. The series is classed as cell-based, Plasmodium falciparum. Particulars: for OCR upon addition of TMPD: after compound (5 μM), TMPD (cytochrome c electron donor) added; for effect on malate-dependent oxygen consumption rate (OCR): compounds at 5 μM, malate as the energy source. The method, boiled down: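 Magnet-purified trophozoite-infected RBCs were saponin-released (0.05%, 37 °C, 3 min) and washed. Parasites were suspended in MAS buffer with 25 mM malate and 0.002% digitonin and seeded at 5 × 10^6 per Cell-Tak-coated well (800g, 10 min). Seahorse XFe96 OCR was read at baseline, after test compound (5 μM final), after TMPD (0.2 mM) with ascorbate (2 mM), then after NaN3 (10 mM). Each cycle was 20 s mix, 1 min wait, 2.5 min measure.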

Series [7] has as its system P. falciparum NF54 female gametes. As to the kind of experiment: Dual gamete formation assay. The series is classed as cell-based. Particulars: Plasmodium falciparum, NF54, read-out: female gamete EC50. The method, boiled down:
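Stage V NF54 gametocyte cultures with >0.2% exflagellation were diluted to 12.5 million cells/mL in gametocyte medium containing 10% human serum and no Albumax. They were dispensed warm (625,000 cells/well) onto the test compound. After ookinete medium was added, plates went to 4 °C for 4 min and then 28 °C for 5 min, followed by 24 h at 28 °C in the dark. Female gametes (Pfs25) were scored from one fluorescence image per well.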

In another series the test system is HepG2. Description: HepG2 host cell viability in the liver stage panel. The series is classed as cell-based. Conditions: Homo sapiens, HepG2, 48 h, read-out: HepG2 EC50 (liver stage).
Series [8] relates to drug-resistant P. falciparum strains. As to the kind of experiment: Profiling against a selection of multidrug-resistant parasites. The series is classed as cell-based, Plasmodium falciparum. The method, boiled down: as §2
A short description of series [9]: Hepatocyte stability, rat. Particulars: pooled rat hepatocytes. The series is classed as in vitro ADME. The method, boiled down:
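Test compound (1 μM) in Krebs–Henseleit buffer was incubated with pooled rat hepatocytes (1 × 10^6 cells/mL) at 37 °C, 5% CO2, with samples from 0 to 90 min. Reactions were quenched with ice-cold acetonitrile and centrifuged, and supernatants were analysed by LC–MS/MS. Half-life and CLint were derived from parent remaining. Run in duplicate.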

The nature of series [10]: Plasma bioanalysis in the P. berghei mouse model. Conditions: 20 mg/kg oral. The series is classed as in vivo. The essentials:
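Blood was sampled from P. berghei-infected mice at 2, 6 and 22 h after the first oral 20 mg/kg dose. Plasma compound concentrations were quantified by LCMS.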

Series [11] relates to Pf Dd2 expressing ScDHODH. As to the kind of experiment: ScDHODH asexual-stage assay. The series is classed as cell-based. Particulars: Plasmodium falciparum, DD2, 72 h, read-out: Dd2 ScDHODH EC50. The essentials:
as §1

The subject of series [12] is 41 resistant 3D7 P. falciparum populations (V259L cyt b Qo site mutation). As to the kind of experiment: LDH growth assay against 41 resistant populations. The series is classed as cell-based. Particulars: Plasmodium falciparum, 3D7, read-out: EC50 against all three populations. The essentials: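 Three 3D7 clonal populations were selected by exposure to test compound starting at 2 × EC50, monitored by Giemsa smears and stepped up after recovery. Synchronised ring-stage parasites were then grown 72 h on predispensed compound in RPMI/AlbuMAX and frozen at −80 °C overnight. LDH activity was read with APAD/NBT absorbance at 650 nm.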

Series [13] is described as follows: Kinetic aqueous solubility. The series is classed as physicochemical. Particulars: kinetic in PBS. The method, boiled down: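 Miniaturised shake flask: test compound (200 μM) in PBS pH 7.4 was shaken at 600 rpm, 25 °C for 2 h, filtered, and the filtrate half-diluted in acetonitrile. Run in duplicate.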
Series [14] in a line: Liver microsome stability, human. The series is classed as in vitro ADME.
Where [15] appears, read: 3D7 parasite EC50 compared to 17.

pEC50: −log10 of the molar value. Several values for one entry are separate records, joined by “and”; a condition that tells them apart may be missing. Equal entries are not always repeated.

Turning to `CCn1cc(-c2nc(C)no2)c(=O)c2cc(F)c(N3CCC(C)CC3)cc21` [Compound 17, 1-Ethyl-6-fluoro-3-(3-methyl-1,2,4-oxadiazol-5-yl)-7-(4-methyl-1-piperidyl)quinolin-4-one], the logD at 2 h in the series “LogD at pH 7.4” worked out at 2.6. In addition, the pEC50 in the series on 7G8 was 8.05; in series [1], 5.74; with P. berghei EEFs, greater than 9.00; with Pf Dd2 parental line, 8.00; in the series on NF54, 7.92; in the series with K1, 8.05. Further, the pEC50 in the series on RF12 is 8.22; in [7], less than 4.60; in the series on HepG2 it was less than 4.30; in [11], 5.77. Besides, the “difference in sensitivity between the ELQ-300 resistant Dd2 strain and the Dd2 parental strain” value (“difference” for short) in series [2] is on record as “no difference in sensitivity”. Besides, the “in vitro EC99” value in series [3] stood at 0.030 µM. Also, the microsomal CLint at 1 μM in series [4] is 16.2 µL/min/mg. In series [5] (average for four mice on day 4), the “% parasitemia” value is listed as 8.1%. The “% reduction in parasitemia” value in series [5] (versus the vehicle control, four mice, day 4) is 56% and 56.2%. Also, the “OCR upon addition of TMPD” value in [6] is given as “rescued”. Moreover, the “effect on malate-dependent oxygen consumption rate (OCR)” value in series [6] was “significantly reduce the OCR”. For the same molecule, the “potency against each drug-resistant strain compared to the Dd2 and NF54 wild-type parasites” value in series [8] is given as “equipotent”. This molecule had an intrinsic clearance (hepatocyte CLint) at 1 μM in series [9] of 53.8 µL/min/1e6 cells. For the same molecule, the absorption result in series [10] is “moderate absorption”. Also, the “time for which total plasma concentration exceeds the in vitro EC99” value in series [10] (after dose 1) is “approximately 12 h”.

In “LogD at pH 7.4”, `CCn1cc(-c2nc(C)no2)c(=O)c2cc(F)c(N3CCC(Cc4ccccc4)CC3)cc21` [Compound 41, 7-(4-Benzyl-1-piperidyl)-1-ethyl-6-fluoro-3-(3-methyl-1,2,4-oxadiazol-5-yl)quinolin-4-one] showed a logD at 2 h of 4.2. The pEC50 was 8.52 in the series on 7G8; 6.32 in series [1]; 8.40 in the series on Pf Dd2 parental line; roughly 6.10 in series [12]; 8.30 in the series on NF54; 8.30 in the series with K1. Moreover, the pEC50 was 8.70 in the series on RF12 and 6.07 in series [11]. Also, in series [2], the “difference” value is “no difference in sensitivity”. Moreover, the “fold more potent than 17” value in series [3] (setting [15]) is on record as 2 fold. Further, the microsomal CLint at 1 μM in series [4] was 44.1 µL/min/mg. The “OCR upon addition of TMPD” value in [6] is on record as “rescued”. For the same molecule, the “effect on malate-dependent oxygen consumption rate (OCR)” value in series [6] is listed as “significantly reduce the OCR”. Further, the “potency against each drug-resistant strain compared to the Dd2 and NF54 wild-type parasites” value in series [8] is on record as “equipotent”. In series [9], this molecule returned an intrinsic clearance (hepatocyte CLint) at 1 μM of 24.7 µL/min/1e6 cells.

In the series “LogD at pH 7.4”, `CCOC(=O)c1cn(CC)c2cc(N3CCC(Cc4ccccc4)CC3)c(F)cc2c1=O` [Compound 43, Ethyl 7-(4-Benzyl-1-piperidyl)-1-ethyl-6-fluoro-4-oxo-quinoline-3-carboxylate] had a logD at 2 h of 4.6. Moreover, the negative logarithm of the EC50 (pEC50) in the series on 7G8 was 7.92; in the series on Pf Dd2 parental line it was 7.82; in the series with NF54, 7.77; in the series with K1, 7.85; in the series with RF12, 8.30. Moreover, in series [2], the “difference” value was “no difference in sensitivity”. Also, the “potency against each drug-resistant strain compared to the Dd2 and NF54 wild-type parasites” value in series [8] is on record as “equipotent”. The molecule further came in with a hepatocyte CLint at 1 μM in series [9] greater than 92.4 µL/min/1e6 cells. Moreover, in [13], the “aqueous solubility pH 7.4” value stood at 10.4 μM.

`CCOC(=O)c1cn(CC)c2cc(N3CCC(C)CC3)c(F)cc2c1=O` [Compound 21, Ethyl 1-Ethyl-6-fluoro-7-(4-methyl-1-piperidyl)-4-oxo-quinoline-3-carboxylate]: in the series “LogD at pH 7.4”, the logD at 2 h came to 3.2. The pEC50 with 7G8 was 7.42; with P. berghei EEFs, 7.62; in the series with Pf Dd2 parental line, 7.26; in the series on NF54, 7.19; in the series on K1, 7.32; in the series on RF12 it was 7.70. Moreover, the negative-log EC50 (pEC50) in series [7] is less than 4.60; in the series with HepG2, less than 4.30. Also, in [14], the “liver microsomes human CLint” value is 205.2 µL/min/mg. Besides, in series [8], the “potency against each drug-resistant strain compared to the Dd2 and NF54 wild-type parasites” value is on record as “equipotent”. The same molecule showed a hepatocyte CLint at 1 μM in [9] greater than 92.4 µL/min/1e6 cells. For the same molecule, the “aqueous solubility pH 7.4” value in series [13] is listed as 22.9 μM.

Take `CCn1cc(C(N)=O)c(=O)c2cc(F)c(N3CCC(C)CC3)cc21` [Compound 22, 1-Ethyl-6-fluoro-7-(4-methyl-1-piperidyl)-4-oxo-quinoline-3-carboxamide]: the “difference” value in [2] is “no difference in sensitivity”. Besides, the “fold less active/potent than 17” value in [3] (setting [15]) is “approximately 20 fold”. Also, the pEC50 was 7.62 in the series on P. berghei EEFs and less than 4.30 in the series with HepG2.
